Measurements reported in ChEMBL document CHEMBL1148735, “4-Substituted trinems as broad spectrum beta-lactamase inhibitors: structure-based design, synthesis, and biological activity” (J Med Chem, 2007).

Legend:
Beta-lactamase SHV-1 = molecular target: T1, Beta-lactamase SHV-1 (Escherichia coli, UniProt P0AD63); assay: Inhibition of Escherichia coli SHV1
T1 sequence (P0AD63 whole entry): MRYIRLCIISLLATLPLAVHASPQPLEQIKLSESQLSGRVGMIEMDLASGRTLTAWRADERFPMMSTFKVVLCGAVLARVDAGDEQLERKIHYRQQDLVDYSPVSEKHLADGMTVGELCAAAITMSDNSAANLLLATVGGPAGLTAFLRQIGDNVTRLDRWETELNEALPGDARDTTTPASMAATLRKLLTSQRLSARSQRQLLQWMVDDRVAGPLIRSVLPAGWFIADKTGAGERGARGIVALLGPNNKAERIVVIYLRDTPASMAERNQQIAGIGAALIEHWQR
In short: (§1)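 Recombinant β-lactamase, expressed in the pET system without its signal peptide and carrying an N-terminal His6 tag, purified on Ni-NTA. Inhibitor made as a 50 mM DMSO stock, then diluted in 50 mM phosphate pH 7 with 10% DMSO final. Enzyme and inhibitor preincubated 10 min at 37 °C. Started with prewarmed nitrocefin; A490 read every 30 s for 10 min at 37 °C.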

Beta-lactamase = Beta-lactamase (Enterobacter cloacae, UniProt P05364); assay: Inhibition of Enterobacter cloacae AmpC
Beta-lactamase TEM = Beta-lactamase TEM (Escherichia coli, UniProt P62593); assay: Inhibition of Escherichia coli TEM1; in short: as §1
Chain of Beta-lactamase TEM (P62593 whole entry): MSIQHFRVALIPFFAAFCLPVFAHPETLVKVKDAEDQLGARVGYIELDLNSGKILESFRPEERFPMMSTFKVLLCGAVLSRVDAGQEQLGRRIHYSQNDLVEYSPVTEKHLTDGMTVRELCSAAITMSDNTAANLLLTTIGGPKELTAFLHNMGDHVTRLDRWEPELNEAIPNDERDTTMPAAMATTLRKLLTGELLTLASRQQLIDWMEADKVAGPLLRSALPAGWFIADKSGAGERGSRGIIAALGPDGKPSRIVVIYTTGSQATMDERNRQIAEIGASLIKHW

Chain of Beta-lactamase (P05364 whole entry): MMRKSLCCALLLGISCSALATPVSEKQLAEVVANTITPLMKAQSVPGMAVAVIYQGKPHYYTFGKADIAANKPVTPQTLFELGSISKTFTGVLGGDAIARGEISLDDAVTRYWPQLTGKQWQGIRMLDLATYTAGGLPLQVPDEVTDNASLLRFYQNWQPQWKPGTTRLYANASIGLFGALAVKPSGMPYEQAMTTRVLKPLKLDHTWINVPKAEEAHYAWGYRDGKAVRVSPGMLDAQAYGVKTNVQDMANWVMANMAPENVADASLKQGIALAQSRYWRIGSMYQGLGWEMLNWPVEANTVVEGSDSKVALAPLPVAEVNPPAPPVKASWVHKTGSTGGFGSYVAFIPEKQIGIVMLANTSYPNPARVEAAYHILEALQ

Compound	IC50 (Beta-lactamase SHV-1) [µM]	IC50 (Beta-lactamase) [µM]	IC50 (Beta-lactamase TEM) [µM]
C/C=C1/C(=O)N2C(C(=O)O)=C3[C@@H](OCC)CCC[C@@H]3[C@H]12	0.385	0.229	0.057
C/C=C1/C(=O)N2C(C(=O)O)=C3[C@@H](OCCCC)CCC[C@@H]3[C@H]12	0.206	0.72	0.032
C/C=C1/C(=O)N2C(C(=O)O)=C3[C@@H](CCC[C@H]3OCC)[C@H]12	0.284	0.295	0.022
C/C=C1/C(=O)N2C(C(=O)O)=C3[C@@H](OCCF)CCC[C@@H]3[C@H]12	0.148	1.02	0.021
C/C=C1/C(=O)N2C(C(=O)O)=C3[C@@H](OC(C)C)CCC[C@@H]3[C@H]12	0.34	0.341	0.039
C/C=C1/C(=O)N2C(C(=O)O)=C3[C@@H](CCC[C@H]3OCCCC)[C@H]12	0.219	0.43	0.012
C/C=C1/C(=O)N2C(C(=O)O)=C3[C@@H](OCCC#N)CCC[C@@H]3[C@H]12	0.152	0.209	0.018
